Published values from different studies.
Each line is one published result; the experiments were not run side by side.
EIF2AK4 S808G C-terminal kinase domain: eIF-2-alpha kinase GCN2, C-terminal kinase domain (EIF2AK4, Homo sapiens, UniProt Q9P2K8, S808G)
EIF2AK4 S808G: eIF-2-alpha kinase GCN2 (EIF2AK4, Homo sapiens, UniProt Q9P2K8, S808G)

CCN1CCN(Cc2ccc(C(=O)Nc3ccc(C)c(Oc4ccc5c(c4)CC(=O)N5)c3)cc2C(F)(F)F)CC1 — remaining binding (EIF2AK4 S808G C-terminal kinase domain; binding; competition with immobilised ligand; 1 µM): 100%
CN1CCN(c2ccc(Nc3nccc(-c4ccccc4)n3)cc2C(F)(F)F)CC1 — remaining binding (EIF2AK4 S808G; binding; 10 µM): 0.2%
FC(F)(F)Oc1cccc(-c2cnc3ccc(-c4ccncc4)nn23)c1 — remaining binding (EIF2AK4 S808G; binding; competition with immobilised ligand; 5 µM): 35%
Cc1cnn2ncc(-c3ccnc(N(C)C)n3)c2c1 — remaining binding (EIF2AK4 S808G; binding; 1 µM): 96%
O=C(NS(=O)(=O)c1ccc(NCC2CCOCC2)c([N+](=O)[O-])c1)c1ccc(N2CCN(Cc3ccc(C(F)(F)F)cc3-c3ccc(Cl)cc3)CC2)cc1Oc1cnc2[nH]ccc2c1 — remaining binding (EIF2AK4 S808G C-terminal kinase domain; cell-free assay; competition with immobilised ligand; 1 µM): 85%
O=C(c1ccc(Nc2ncc(Cl)c(-c3ccc(Cl)s3)n2)cc1)N1CCC(N2CCCC2)CC1 — remaining binding (EIF2AK4 S808G C-terminal kinase domain; binding; competition with immobilised ligand; 1 µM): 0.25%
CN(c1nccc(-c2cnn3ncccc23)n1)C1CC1 — remaining binding (EIF2AK4 S808G; binding; 1 µM): 69%
O=C(NCCCC1CCCCC1)c1ccc(CNC(=O)c2cnn(-c3ccccc3)c2C(F)(F)F)cc1 — remaining binding (EIF2AK4 S808G C-terminal kinase domain; cell-free assay; competition with immobilised ligand; 0.1 µM): 100%
C[C@@H]1CCN(c2nccc(-c3cnn4ncccc34)n2)C1 — remaining binding (EIF2AK4 S808G; binding; 1 µM): 78%
Nc1ncc2c(n1)-c1c([nH]c3ccc(C#CC4CC4)cc13)CCCC2 — remaining binding (EIF2AK4 S808G C-terminal kinase domain; binding; competition with immobilised ligand; 1 µM): 89%
O=C(Nc1c[nH]nc1C(=O)NC1CCNCC1)c1cc(F)cc(F)c1 — remaining binding (EIF2AK4 S808G C-terminal kinase domain; binding; competition with immobilised ligand; 1 µM): 100%
CCCCN(CCCC)C(=O)CN1C[C@@H](c2cc(OC)c3c(c2)OCO3)[C@H](C(=O)O)[C@H]1CC(C)(C)CCC — remaining binding (EIF2AK4 S808G C-terminal kinase domain; cell-free assay; competition with immobilised ligand; 1 µM): 100%
COc1ccnn2ncc(-c3ccnc(N(C)C)n3)c12 — remaining binding (EIF2AK4 S808G; binding; 1 µM): 93%
O=C(NCCCN1CCOCC1)c1ccc(Nc2nccc(-c3cc4ccccc4s3)n2)cc1 — remaining binding (EIF2AK4 S808G C-terminal kinase domain; binding; competition with immobilised ligand; 1 µM): 15%
C[C@@H](c1cccc(C#N)c1)n1cc(Cl)cc(C(N)=O)c1=N — remaining binding (EIF2AK4 S808G C-terminal kinase domain; cell-free assay; competition with immobilised ligand; 1 µM): 50%
O=C(c1ccc(Nc2ncc(Cl)c(-c3cc4ccccc4s3)n2)cc1)N1CCC(N2CCCC2)CC1 — remaining binding (EIF2AK4 S808G C-terminal kinase domain; binding; competition with immobilised ligand; 1 µM): 0%
Cn1nc(C(F)(F)F)cc1-c1cnc(N2CCc3cc(S(=O)(=O)Nc4c(F)cc(Cl)cc4F)cc(N4CCCC4=O)c32)nc1 — remaining binding (EIF2AK4 S808G C-terminal kinase domain; cell-free assay; competition with immobilised ligand; 1 µM): 100%
COc1cnc(Nc2cccc(S(N)(=O)=O)c2)nc1N1CCN(c2ccccc2)C(=O)C1 — remaining binding (EIF2AK4 S808G C-terminal kinase domain; binding; competition with immobilised ligand; 1 µM): 90%
CN(C)c1nccc(-c2cnn3ncccc23)n1 — remaining binding (EIF2AK4 S808G; binding; 1 µM): 100%
O=C(NCc1ncc(C(F)(F)F)cc1Cl)c1ccc2c(c1)C1(CCS(=O)(=O)CC1)[C@@H](C1CC1)N2S(=O)(=O)c1ccc(F)cc1 — remaining binding (EIF2AK4 S808G C-terminal kinase domain; cell-free assay; competition with immobilised ligand; 1 µM): 100%
N[C@@H]1CCN(c2nccc(-c3cnn4ncccc34)n2)C1 — remaining binding (EIF2AK4 S808G; binding; 1 µM): 100%
O=C(NC[C@@H]1[C@H]2CN(C(=O)OCc3cc(C(F)(F)F)cc(C(F)(F)F)c3)C[C@@H]12)c1ccc2[nH]nnc2c1 — remaining binding (EIF2AK4 S808G C-terminal kinase domain; cell-free assay; competition with immobilised ligand; 1 µM): 84%
